Test results as given in ChEMBL document CHEMBL1133540, “4-Aminoquinolines: novel nociceptin antagonists with analgesic activity” (J Med Chem, 2000).

Legend:
Nociceptin receptor [1] = biological target: T1, Nociceptin receptor (Homo sapiens, UniProt P41146); assay: Percent inhibition of [3H]nociceptin ( 0.5 nM ) binding at 10 uM
Procedure, shortened: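 Single-point test at 10 μM compound against 0.5 nM [3H]nociceptin binding to human ORL1 in HeLa cell membranes. Buffer was Tris pH 8.5 with EDTA, protease inhibitor and BSA; incubation 30 min at room temperature. Filtration and scintillation counting. Specific binding = total minus binding in 1 μM unlabeled nociceptin. Read-out was percent inhibition.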

Nociceptin receptor [2] = biological target: T1, Nociceptin receptor; assay: Compound was evaluated for its ability to displace [3H]nociceptin ( 0.5 nM ) binding from Opioid receptor like 1 expressed in HeLa cells; assay type: cell-based
Procedure, shortened: (§1)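 Membranes from HeLa cells expressing human ORL1 (25 μg protein/mL) in 50 mM Tris pH 8.5 with 2 mM EDTA, 0.1 mM p-aminophenylmethanesulfonyl fluoride and 2 mg/mL BSA. Incubated 30 min at room temperature with 0.5 nM [3H]nociceptin and varied compound concentrations. Bound radioactivity was collected by filtration and counted by scintillation. Nonspecific binding was set with 1 μM unlabeled nociceptin. Ki reported as mean ± SE, n=3-6.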

Nociceptin receptor [3] = biological target: T1, Nociceptin receptor; assay: Ability to displace [3H]nociceptin ( 0.5 nM ) binding from Opioid receptor like 1 expressed in HeLa cells.; assay type: cell-based
Procedure, shortened: as §1, with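 “nociceptin.” for “nociceptin. Ki reported as mean ± SE, n=3-6.”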

[4] = Effect of compound on nociceptin-induced allodynia :Values are the mean ( SE of allodynia score at 20 min.; assay type: functional
Procedure, shortened: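 Male ICR mice, 4 weeks old, unanesthetized; nociceptin (50 pg/5 μL) injected intrathecally. Test compound 0.3 mg/kg suspended in 0.5% methyl cellulose, or vehicle as control, given orally 60 min before nociceptin. Allodynia score read at 20 min; mean ± SE, n = 9; Mann–Whitney U-test versus nociceptin-alone control.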

[5] = Effect of compound on nociceptin-induced allodynia :Values are the mean ( SE of allodynia score at 20 min. significantly different from control (nociceptin alone) by the Mann-Whitney U-test.; assay type: functional
Mu-type opioid receptor = Mu-type opioid receptor (Homo sapiens, UniProt P35372); assay: Inhibition of [3H]diprenorphine (0.33 nM) binding from human Opioid receptor mu 1 expressed in CHO-K1 cells.; assay type: cell-based
Procedure, shortened: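 CHO-K1 membranes expressing human μ-opioid receptor in 50 mM Tris-HCl pH 7.4 with 5 mM MgCl2 and 10% sucrose. Incubated 2.5 h at room temperature with 0.33 nM [3H]diprenorphine over a compound concentration range. Filtration and scintillation counting. Nonspecific binding defined with 10 μM naloxone. Ki given as mean ± SE, n=3.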

[6] = biological target: Kappa-type opioid receptor (Homo sapiens, UniProt P41145); assay: Inhibition of [3H][…] (0.55 nM) binding from human Opioid receptor kappa 1
[7] = biological target: Delta-type opioid receptor (Homo sapiens, UniProt P41143); assay: Inhibition of [3H]naltrindole (0.55 nM) binding from human Opioid receptor delta 1 expressed in CHO-K1 cells.; assay type: cell-based
Procedure, shortened: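 Human δ-opioid receptor from CHO-K1 membranes in 50 mM Tris-HCl pH 7.4, 5 mM MgCl2, 10% sucrose. Incubated 1 h at room temperature with 0.55 nM [3H]naltrindole and varied compound concentrations. Filter-bound radioactivity counted. 10 μM naloxone defined nonspecific binding. Ki as mean ± SE, n=3.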

T1 sequence (P41146 whole entry): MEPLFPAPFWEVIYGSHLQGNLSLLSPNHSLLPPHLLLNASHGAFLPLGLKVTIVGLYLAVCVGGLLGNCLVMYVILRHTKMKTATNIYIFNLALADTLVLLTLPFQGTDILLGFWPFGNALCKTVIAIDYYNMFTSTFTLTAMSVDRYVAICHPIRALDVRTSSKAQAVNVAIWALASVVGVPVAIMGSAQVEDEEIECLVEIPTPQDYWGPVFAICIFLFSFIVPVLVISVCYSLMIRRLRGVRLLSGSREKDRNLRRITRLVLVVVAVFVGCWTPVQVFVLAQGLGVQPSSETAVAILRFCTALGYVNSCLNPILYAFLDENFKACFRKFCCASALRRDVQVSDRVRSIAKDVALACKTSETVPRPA
Chain of Delta-type opioid receptor (P41143 whole entry): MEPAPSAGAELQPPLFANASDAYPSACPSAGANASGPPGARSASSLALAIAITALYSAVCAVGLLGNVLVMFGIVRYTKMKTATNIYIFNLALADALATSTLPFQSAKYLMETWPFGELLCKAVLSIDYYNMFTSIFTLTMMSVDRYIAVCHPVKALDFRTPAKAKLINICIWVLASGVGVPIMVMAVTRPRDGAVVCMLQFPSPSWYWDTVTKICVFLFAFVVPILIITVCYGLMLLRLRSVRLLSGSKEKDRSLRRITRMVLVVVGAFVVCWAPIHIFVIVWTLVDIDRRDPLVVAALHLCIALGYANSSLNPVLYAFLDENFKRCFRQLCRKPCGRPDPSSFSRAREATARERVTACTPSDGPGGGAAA
Chain of Mu-type opioid receptor (P35372 whole entry): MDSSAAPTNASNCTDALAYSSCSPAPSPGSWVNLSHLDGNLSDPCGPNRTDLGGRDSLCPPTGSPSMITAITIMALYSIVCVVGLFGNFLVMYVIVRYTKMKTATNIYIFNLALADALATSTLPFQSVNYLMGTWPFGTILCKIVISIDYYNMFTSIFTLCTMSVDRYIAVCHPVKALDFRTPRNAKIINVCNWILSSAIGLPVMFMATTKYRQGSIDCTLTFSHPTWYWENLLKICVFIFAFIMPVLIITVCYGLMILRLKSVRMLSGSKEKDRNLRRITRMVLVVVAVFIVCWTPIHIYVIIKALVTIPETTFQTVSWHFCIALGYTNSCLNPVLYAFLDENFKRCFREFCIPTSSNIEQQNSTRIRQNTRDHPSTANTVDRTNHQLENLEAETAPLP
Chain of Kappa-type opioid receptor (P41145 whole entry): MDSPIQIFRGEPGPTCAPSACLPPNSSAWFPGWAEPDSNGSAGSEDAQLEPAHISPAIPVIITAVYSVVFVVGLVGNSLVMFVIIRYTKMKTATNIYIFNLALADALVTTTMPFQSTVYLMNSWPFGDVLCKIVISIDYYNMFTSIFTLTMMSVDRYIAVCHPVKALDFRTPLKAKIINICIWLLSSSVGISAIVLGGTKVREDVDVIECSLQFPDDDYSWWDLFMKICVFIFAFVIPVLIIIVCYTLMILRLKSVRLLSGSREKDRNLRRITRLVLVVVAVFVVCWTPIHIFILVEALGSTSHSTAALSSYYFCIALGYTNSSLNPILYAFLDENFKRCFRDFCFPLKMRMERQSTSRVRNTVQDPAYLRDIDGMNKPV

Cc1cc(N)c2cc(NC(=O)c3ccccc3COc3ccccc3)ccc2n1
inhibition (Nociceptin receptor [1]): 93.6% | Ki (Nociceptin receptor [2]): 50.7 nM

Cc1cc(N)c2cc(NC(=O)c3ccccc3Cc3ccccc3)ccc2n1
inhibition (Nociceptin receptor [1]): 45.4%

Cc1ccc(OCc2ccccc2C(=O)Nc2ccc3nc(C)cc(N)c3c2)cc1
Ki (Nociceptin receptor [3]): 7 nM

Cc1cc2ccc(NC(=O)c3ccccc3COc3ccc(Cl)cc3)cc2c(N)n1
Ki (Nociceptin receptor [3]): 37.3 nM

Cc1cc(N)c2cc(NC(=O)c3ccccc3COc3ccc(N)cc3)ccc2n1
Ki (Nociceptin receptor [3]): 82.4 nM

Cc1cc(N)c2cc(NC(=O)c3ccccc3COc3ccc(Cl)cc3)ccc2n1
Ki (Nociceptin receptor [3]): 2.2 nM

Cc1cc(N)c2cc(NC(=O)c3ccccc3COc3cccc(Cl)c3)ccc2n1
Ki (Nociceptin receptor [3]): 20.4 nM

Cc1cc(N)c2cc(NC(=O)c3ccccc3COc3ccc(Br)cc3)ccc2n1
Ki (Nociceptin receptor [3]): 2.6 nM

Cc1cc(N)c2cc(NC(=O)c3ccccc3CCc3ccccc3)ccc2n1
inhibition (Nociceptin receptor [1]): 90.5% | Ki (Nociceptin receptor [2]): 79.9 nM

CC(C)C[C@H](NC(=O)[C@H](CCCCN)NC(=O)[C@H](CCCNC(=N)N)NC(=O)[C@H](C)NC(=O)[C@H](CO)NC(=O)[C@H](CCCCN)NC(=O)[C@H](CCCNC(=N)N)NC(=O)[C@H](C)NC(=O)CNC(=O)[C@@H](NC(=O)[C@H](Cc1ccccc1)NC(=O)CNC(=O)CNC(=O)[C@@H](N)Cc1ccccc1)[C@@H](C)O)C(=O)N[C@@H](C)C(=O)N[C@@H](CC(N)=O)C(=O)N[C@@H](CCC(N)=O)C(=O)O
Allodynia score [4]: 7.11

Cc1cc(N)c2cc(NC(=O)c3ccccc3CCCc3ccccc3)ccc2n1
Ki (Nociceptin receptor [3]): 121 nM | inhibition (Nociceptin receptor [1]): 98%

Nc1ccnc2ccc(NC(=O)c3ccccc3COc3ccc(Cl)cc3)cc12
Ki (Nociceptin receptor [3]): 85.6 nM

CCCc1cc(N)c2cc(NC(=O)c3ccccc3COc3ccc(Cl)cc3)ccc2n1
Ki (Nociceptin receptor [3]): 1.8 nM

Cc1ccc(CCc2ccccc2C(=O)Nc2ccc3nc(C)cc(N)c3c2)cc1
Ki (Nociceptin receptor [3]): 88.5 nM

CC(C)C[C@H](NC(=O)[C@H](CCCCN)NC(=O)[C@H](CCCN=C(N)N)NC(=O)[C@H](C)NC(=O)[C@H](CO)NC(=O)[C@H](CCCCN)NC(=O)[C@H](CCCN=C(N)N)NC(=O)[C@H](C)NC(=O)CNC(=O)[C@@H](NC(=O)[C@H](Cc1ccccc1)NC(=O)CNC(=O)CNC(=O)[C@@H](N)Cc1ccccc1)[C@@H](C)O)C(=O)N[C@@H](C)C(=O)N[C@@H](CC(N)=O)C(=O)N[C@@H](CCC(N)=O)C(=O)O.CCc1ccc(OCc2ccccc2C(=O)Nc2ccc3nc(C)cc(N)c3c2)cc1
Allodynia score [5]: < 3.11

Cc1cc(N)c2cc(NC(=O)c3ccc(CCc4ccccc4)cc3)ccc2n1
inhibition (Nociceptin receptor [1]): 48.4%

CCc1cc(N)c2cc(NC(=O)c3ccccc3COc3ccc(Cl)cc3)ccc2n1
Ki (Nociceptin receptor [3]): 1.8 nM

CCc1ccc(OCc2ccccc2C(=O)Nc2ccc3nc(C)cc(N)c3c2)cc1
Ki (Mu-type opioid receptor): 103 nM | Ki [6]: 1060 nM | Ki (Nociceptin receptor [3]): 8.2 nM | Ki [7]: 8.65 µM

Cc1cc(N)c2cc(NC(=O)c3ccccc3-c3ccccc3)ccc2n1
Ki (Nociceptin receptor [3]): 369 nM | inhibition (Nociceptin receptor [1]): 51.7%

Cc1cc(N)c2cc(NC(=O)c3ccccc3)ccc2n1
inhibition (Nociceptin receptor [1]): 32.9%

Cc1cc(N)c2cc(NC(=O)c3cccc(CCc4ccccc4)c3)ccc2n1
inhibition (Nociceptin receptor [1]): 23%

Cc1cc(N)c2cc(NC(=O)c3ccccc3COc3ccc(O)cc3)ccc2n1
Ki (Nociceptin receptor [3]): 46.7 nM

Cc1cc(N)c2cc(NC(=O)c3ccccc3COc3ccc(C(F)(F)F)cc3)ccc2n1
Ki (Nociceptin receptor [3]): 1.8 nM
